{
  "source": "paper PMC4138289",
  "about": "(Nature chemical biology, 2014)",
  "key": {"mouse spleen proteomes": {"system": "mouse spleen proteomes", "assay": "in vivo proteome reactivity, gel-based ABPP of mouse spleen", "settings": "mice, 10 or 20 mg/kg, i.p., 1 hr", "method_in_brief": "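C57BL/6 mice dosed i.p. in saline/EtOH/DMSO/Cremophor EL 17:1:1:1 (10 μL g−1). Inhibitor (20 mg/kg) or vehicle for 1 hr, then probe (10 or 20 mg/kg) for 1 hr; isoflurane, cervical dislocation. Tissues were DPBS-washed and bead-homogenized, spun at 1,500 × g, then 100,000 × g for 45 min (membrane/cytosolic) and set to 2 mg/mL. Rhodamine-azide click, SDS-PAGE, in-gel fluorescence.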"}, "[1]": {"system": "proteomes of cancer cell lines", "assay": "in situ proteomic reactivity by gel-based ABPP in cancer cells", "assay_type": "cell-based, human", "settings": "in situ treatment with 1 μM probe, cancer cells (SW620 and others)"}, "[2]": {"assay": "cytotoxicity, Sulforhodamine B assay, EGFR-independent cell lines", "assay_type": "cell-based", "settings": "human (MDA-MB-435S, SW620), mouse (NIH3T3)"}, "[3]": {"assay": "time course of compound concentrations in A431 cells", "assay_type": "in vitro ADME, human", "settings": "relative cellular concentrations"}},
  "data": [
    {"smiles": "C#Cc1cccc(Oc2ccc(-c3nn([C@@H]4CCCN(C(=O)C=C)C4)c4ncnc(N)c34)cc2)c1", "note": "[Probe 4]", "values": [
      {"measurement": "in vivo proteomic reactivity", "setting": "mouse spleen proteomes", "value": "higher proteomic reactivity than probe 6"}
    ]},
    {"smiles": "C#CCOc1cc2ncnc(Nc3ccc(F)c(Cl)c3)c2cc1NC(=O)CCCN(C)C", "note": "[Probe 13]", "values": [
      {"measurement": "time-dependent proteomic reactivity", "setting": "[1]", "value": "Negligible time-dependent proteomic reactivity"}
    ]},
    {"smiles": "CN(C)C/C=C/C(=O)Nc1cc2c(Nc3ccc(F)c(Cl)c3)ncnc2cc1O[C@H]1CCOC1", "note": "[afatinib, reference compound]", "values": [
      {"measurement": "IC50 at 72 h", "setting": "[2]", "value": "700 to 2200", "unit": "nM"},
      {"measurement": "stability / accumulation of compound in cells", "setting": "[3]", "value": "more prolonged accumulation in cells"}
    ]}
  ]
}
